Only some compounds are listed: those with a hit (about 2.9% of all), similar ones and a draw of the others.
OX1R antag-1 = antagonists of human orexin 1 receptor (OX1R); Orexin/Hypocretin receptor type 1 (Homo sapiens), O43613; OX1R-expressing cells, FRET antagonist read-out; inhibition, % at 6.6 µM; 1.8% of 330,000 active; AID 485270, 2010; in the data active = inhibition mostly above about 38%, no sharp cut-off; inactive = mostly below about 40%;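 also: 0% = agonist challenge alone and 100% = reference antagonist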
Target sequence (O43613 whole entry, looked up): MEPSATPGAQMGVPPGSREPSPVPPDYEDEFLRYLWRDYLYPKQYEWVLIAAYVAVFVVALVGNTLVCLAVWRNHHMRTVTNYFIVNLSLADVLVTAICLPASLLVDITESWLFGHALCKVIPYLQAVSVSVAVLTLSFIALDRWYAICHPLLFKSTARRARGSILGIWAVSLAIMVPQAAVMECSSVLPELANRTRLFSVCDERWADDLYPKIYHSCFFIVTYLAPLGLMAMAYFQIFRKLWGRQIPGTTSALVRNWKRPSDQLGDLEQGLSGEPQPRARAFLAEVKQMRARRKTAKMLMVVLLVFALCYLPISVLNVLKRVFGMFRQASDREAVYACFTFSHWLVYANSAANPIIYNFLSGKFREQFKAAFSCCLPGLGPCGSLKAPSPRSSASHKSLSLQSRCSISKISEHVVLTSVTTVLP
CHO-K1 Ca antag = counter-screen for M1 antagonists: effect in parental CHO-K1 cells; ATP-induced calcium, Fluo-8 fluorescence; inhibition, % at 3 µM; 0.6% of 360,000 active; AID 602250;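 active = inhibition above a per-plate cutoff, the plate's mean sample inhibition plus 3 SD, cut at about 24% in these data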;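 also: 0% = DMSO plus EC80 ATP and 100% = DMSO alone without ATP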
CHO parental Ca = ATP-evoked calcium signal inhibitors, parental CHO, primary screen, counter-screen for OX1R antagonist project, cell-based, fluorescence, Fluo-8 calcium dye; parental CHO-K1, ATP-induced calcium, Fluo-8 fluorescence; inhibition, % at 5.6 µM; 0.63% of 330,000 active; AID 463079, 2010;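 active = inhibition above that plate's mean sample inhibition plus 3 SD, cut at about 26% in these data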;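 also: 0% = ATP-challenged DMSO wells and 100% = DMSO wells without ATP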
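test system = CHO parental line | reagent = ATP stimulus | measured by = intracellular calcium via Fluo-8 no-wash fluorescent dye | control set = ATP and no-ATP DMSO wells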
M1 PAM parental = nonselective calcium activators in parental CHO-K1 cells, primary screen, counter-screen for M1 PAM project, cell-based, Fluo-8 calcium fluorescence, full deck, 1536-well; ATP EC20; 0% at ATP EC20, 100% at ATP max; activation, % at 3 µM; 0.02% of 360,000 active; AID 602247, 2012;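 active = activation above the run cutoff, the mean activation of all test compounds plus 3 SD, cut at about 40% in these data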;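 also: peak over basal fluorescence ratio in a 140 s read after ATP addition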
CHO-K1 Ca ag = counter-screen for M1 agonists: effect in parental CHO-K1 cells. Fluo-8 calcium fluorescence; scaled to maximal ATP response, vehicle zero. activation, % at 3 µM. 0.48% of 360,000 active; in the data active = activation above about 15%;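 also: untransfected CHO-K1 host cells lacking M1 receptor as counterscreen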
OX1R antag-2 = OX1R (HCRTR1) antagonists, primary screen, fluorescence, CHO/OX1R cells, Fluo-8 calcium, orexin A | AID 434989, 2010 | 0.43% of 330,000 active | Fluo-8 calcium fluorescence | Orexin/Hypocretin receptor type 1 (Homo sapiens), O43613 | inhibition, % at 5 µM;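 active = inhibition above its plate's threshold, mean inhibition of all tested compounds on the plate plus 3 SD, cut at about 37% in these data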;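 also: 0% = orexin A challenge wells and 100% = SB-334867-A antagonist wells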
OX1R HTRF conf = OX1R (HCRTR1) antagonists, confirmation, cell-based, HTRF | inhibition, % at 6.6 µM | shares compounds with OX1R antag-1 | 49% of 1,800 active | OX1R-expressing cells, HTRF antagonist assay | AID 492964, 2010; in the data active = inhibition above about 55%;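 also: CHO cells expressing OX1R stimulated with orexin A at about EC80; 0% = agonist challenge alone and 100% = reference antagonist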
CHO-K1 HTRF cnt = signal inhibition in parental CHO-K1 cells, counter-screen for OX1R antagonist project, cell-based, HTRF; HTRF counterscreen; shares compounds with OX1R antag-1; inhibition, % at 6.6 µM; 48% of 1,800 active; in the data active = inhibition above about 17%;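 also: 0% = agonist challenge with vehicle and 100% = vehicle alone without agonist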
The depositor's hits bear a star; . = no result given.

SMILES	OX1R antag-1	CHO-K1 Ca antag	CHO parental Ca	M1 PAM parental	CHO-K1 Ca ag	OX1R antag-2	OX1R HTRF conf	CHO-K1 HTRF cnt
COc1cccc(C(=O)NC2CC3CCCC(C2)N3CC(=O)Nc2ccccc2C(F)(F)F)c1 (stereo not drawn)	90*	-15	-19	0	2	8	89*	6
COc1ccc(C(=O)Nc2cc(OC)cc3cccnc23)cc1	99*	-9	-18	-7	-1	26	86*	22*
Cc1ccc(C)c(OCC(=O)Nc2ccc3c(c2)OCO3)c1	1	-10	-22	25	4	-26	.	.
COc1cccc(C(=O)/C(C#N)=N/Nc2cccc(-c3ccnc(C)n3)c2)c1	77*	-11	-2	20	5	-13	50	18*
Cc1ccnc(N2C(=O)c3cccc4c([N+](=O)[O-])ccc(c34)C2=O)c1	107*	10	9	18	1	12	48	73*
O=C(CSc1n[nH]c(=O)[nH]c1=O)c1ccc([N+](=O)[O-])cc1	134*	11	-6	-23	0	-14	56*	80*
CC(=O)N1CCOC12CCN(Cc1ccccc1)CC2	.	-1	.	-9	0	.	.	.
O=C1CC(N2CCN(C3CC(=O)N(CCc4ccccc4)C3=O)CC2)C(=O)N1CCc1ccccc1 (stereo not drawn)	30	-1	-9	-8	2	-13	.	.
O=C(/C=C/c1ccc(Cl)c([N+](=O)[O-])c1)NCc1cccnc1	53	-6	-2	1	1	-7	.	.
Cc1ccc(N2CN=c3s/c(=C\c4cccnc4)c(=O)n3C2)cc1	99*	-6	2	26	0	-23	36	49*
CC(SCC(=O)Nc1ccccc1)c1nc2ccccc2c(=O)[nH]1 (stereo not drawn)	12	-11	-15	24	1	-11	.	.
Cc1cc(C)n2[nH]c(=O)c(N=Nc3ccccc3)c2n1	188*	-5	-1	19	1	-10	46	86*
CC1(C(=O)NC2CCCCC2)CCC(=O)N1CCOc1ccccc1 (stereo not drawn)	.	11	.	-2	0	.	.	.
CNc1ncnc2c1ncn2[C@H]1CN(Cc2ccco2)C[C@@H](CO)O1	.	-1	.	5	0	.	.	.
O=C(CN1C(=O)c2cccc3cccc(c23)C1=O)N1CCOCC1	104*	-12	-8	19	0	-17	47	87*
COc1ccc(-n2nc3cc(C)c(N)c(Br)c3n2)cc1	92*	-6	-17	14	0	28	41	6
CN(C)CCNC(=O)C(=O)NCC1OCCN1S(=O)(=O)c1ccc([N+](=O)[O-])cc1 (stereo not drawn)	89*	-7	-7	16	7	-1	41	60*
Cn1cc([N+](=O)[O-])c(C(=O)N/N=C/c2ccc([N+](=O)[O-])cc2)n1	110*	-4	-13	14	0	-17	49	58*
O=C(c1ccc([N+](=O)[O-])o1)N1CCOCC1	76	-16	-8	12	0	-25	.	.
O=C(O)c1ccc(Nc2ncc([N+](=O)[O-])cc2[N+](=O)[O-])cc1	93*	10	-8	5	3	-2	68*	107*
CCN(CCn1cccn1)C(=O)c1cccc(OC2CCN(S(C)(=O)=O)CC2)c1	23	-12	-6	3	1	-8	.	.
CCOC(=O)c1c(C)oc2c1c1c(c3ccccc32)OCN(Cc2ccccn2)C1	84*	0	-18	11	1	-5	14	4
Cc1cc(C(=O)N2CCC2(C)C(=O)Nc2ccc3[nH]ncc3c2)nn1C (stereo not drawn)	.	1	.	2	1	.	.	.
COC(=O)c1cc2ccccn2c2c(C(=O)OC)c(C(=O)OC)cc1-2	94*	-1	-14	16	3	-15	39	25*
O=[N+]([O-])c1cnccc1Nc1ccc(F)cc1	127*	-9	6	21	0	-16	36	33*
SMILES	OX1R antag-1	CHO-K1 Ca antag	CHO parental Ca	M1 PAM parental	CHO-K1 Ca ag	OX1R antag-2	OX1R HTRF conf	CHO-K1 HTRF cnt
CCc1cc(C(=O)Nc2cc(S(=O)(=O)N(CC)CC)ccc2N2CCN(C)CC2)sc1C	10	-6	-23	-12	0	-12	.	.
COc1ccc(CNC(=O)CSc2nc3ccccc3n2C(C)=O)cc1	18	-14	-10	11	2	-12	.	.
CCn1c(C)nc2cc(-c3nc4n(n3)Cc3ccccc3-4)ccc21	88*	18	8	-6	0	-12	81*	9
O=[N+]([O-])c1nn(-c2ccc(Cl)cc2)n(O)c1=NCc1ccncc1	84*	-4	-16	9	13	-21	41	54*
COc1ccc(CCNc2nc(C)nc3c2nnn3Cc2ccccc2)cc1OC	18	-10	-15	21	2	-33	.	.
N#Cc1ccc(CN2CCN(C(=O)CNS(=O)(=O)c3ccc4c(c3)OCCCO4)CC2)cc1	-4	-13	-16	20	0	6	.	.
O=C(O)c1cccc(NC2=C(n3nnc4ccccc43)C(=O)c3ccccc3C2=O)c1	148*	5	-7	11	14	6	94*	95*
CC(C)(C)[C@@H]1COC(=O)[C@H](Cc2ccc(F)cc2)C/C=C\C[C@@H](CC(=O)NCCO)C(=O)N1	1	-13	-12	18	0	-7	.	.
CCOCCCNC(=O)CN1C(=O)/C(=C/c2ccccc2)Sc2ccccc21	81*	-17	-14	26	5	12	87*	9
CC1Cc2ccccc2N1C(=O)CCS(=O)(=O)c1cccc2nonc12 (stereo not drawn)	85*	-10	-20	2	0	-12	53	23*
CCCCN(C=O)c1c(CC)nc2c(OCc3ccc(Cl)cc3)cccn12	.	-12	.	25	4	.	.	.
CN(c1ccc(C(=O)Nc2ccccn2)cc1)S(=O)(=O)c1ccccc1	31	-10	-2	14	0	-25	.	.

Screens (PubChem)
